Series [1] has as its target NS3 protease (Hepacivirus C, UniProt C1KIQ2, D168V). Put plainly: Inhibition of full-length HCV NS3 protease D168V mutant. Details: species or system Hepacivirus hominis. In a few lines: (§1)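 Ki determined in vitro against full-length NS3 protease variants carrying A156T, D168V or R155K substitutions, with the central part of NS4A as cofactor. Enzymes were expressed and purified by previously published methods. The R155K variant (genotype 1a) had the Arg→Lys change introduced at position 155 by PCR.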

The target in series [2] is NS3 protease (Hepatitis C virus subtype 1b, UniProt Q0ZMF1, A156T). Put plainly: Inhibition of full-length HCV NS3 protease A156T mutant. Also noted: species or system Hepacivirus hominis. In outline: as §1
The nature of series [3]: Inhibition of full-length wild-type HCV NS3 protease. Also noted: species or system Hepacivirus hominis. In a few lines:
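Ki was determined in vitro with full-length NS3 protease (genotype 1a construct, expressed and purified by earlier methods) and the central part of NS4A as cofactor.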

Series [4] is described as follows: Intrinsic clearance in human liver microsomes at 1 uM up to 40 mins by LC-MS/MS analysis in presence of NADPH. Format: ADME. The conditions noted are these: read-out: […]. In a few lines:
(§2)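 Compounds were incubated with pooled human liver microsomes (0.5 mg/mL) over 0–40 min. In vitro t1/2 and intrinsic clearance (Clint, μL/min/mg) were calculated with previously published models.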

Series [5] can be described thus: Apparent permeability from apical to basolateral side in human Caco2 cells at 10 uM by LC-MS analysis. In kind it is ADME, cell-based. The conditions noted are these: Caco-2. In outline: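 Apparent permeability coefficients (Papp) were derived from transport rates across Caco-2 cell monolayers. The assay used a modified, more physiological medium because the compounds adsorbed strongly to plasticware.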

The nature of series [6]: Half life in human liver microsomes at 1 uM by LC-MS/MS analysis. In kind it is ADME. In outline:
as §2

Series [7] is described as follows: Solubility of the compound in phosphate buffered saline at pH 7.4 after 1 hr by LC-MS/MS analysis. Format: physicochemical. In outline: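 Solubility was measured in phosphate-buffered saline at pH 7.4 with a final DMSO concentration of 1%.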

Molecules are shown by their SMILES. In brackets after ≈: the same amount, converted by molar mass.

With `CCC[C@H](NC(=O)[C@@H]1[C@H]2CCC[C@H]2CN1C(=O)[C@@H](NC(=O)[C@@H](NC(=O)c1cnccn1)C1CCCCC1)C(C)(C)C)C(=O)C(=O)NC1CC1` [TELAPREVIR], the Ki on NS3 protease [1] stood at 3.9 nM; at NS3 protease [2], 6100 nM; in series [3], 15 nM.
On to `CC(C)(C)NC(=O)Nc1nc(Cl)c(Cc2ccccc2)n(C(C(=O)Nc2ccccc2C(=O)NS(=O)(=O)c2ccc(C(F)(F)F)cc2)c2ccccc2)c1=O` (configuration not stated), for which the affinity in series [3], expressed as Ki, was 700 nM.
The same measure, in the same setting: as for `Cc1c(Cl)nc(NC(=O)OC(C)(C)C)c(=O)n1C(C(=O)Nc1ccccc1C(=O)NS(=O)(=O)c1ccc(C(F)(F)F)cc1)c1ccccc1` (configuration not stated), the figure is 3800 nM; as for `CC(C)(C)NC(=O)Nc1nc(Cl)c(Cc2cccc3ccccc23)n(CC(=O)Nc2ccccc2C(=O)NS(=O)(=O)c2ccc(C(F)(F)F)cc2)c1=O`, 290 nM.
On to `CC(C)(C)NC(=O)Nc1nc(Cl)c(Cc2ccc(Br)cc2)n(CC(=O)Nc2ccccc2C(=O)NS(=O)(=O)c2ccc(C(F)(F)F)cc2)c1=O`, for which affinity in series [3] was put at a Ki of 440 nM.
On the same count and under the same terms, to `CC(C)(C)NC(=O)Nc1nc(Cl)c(-c2cccc(-c3cccnc3)c2)n(CC(=O)Nc2ccccc2C(=O)NS(=O)(=O)c2ccc(C(F)(F)F)cc2)c1=O` belongs 390 nM.
`CC(C)(C)NC(=O)Nc1nc(Cl)c(Cc2ccccc2)n(CC(=O)NC(CC2CCC2)C(=O)C(N)=O)c1=O` (configuration not stated) displayed an inhibitory constant (Ki) in series [3] of 7100 nM.
Still for that read-out and setting: to `CC(C)(C)NC(=O)Nc1nc(Cl)c(Cc2ccc(-c3cccnc3)cc2)n(CC(=O)Nc2ccccc2C(=O)NS(=O)(=O)c2ccc(C(F)(F)F)cc2)c1=O` belongs 540 nM.
As to `CC(C)(C)NC(=O)Nc1nc(Cl)c(CCc2ccccc2)n(CC(=O)Nc2ccccc2C(=O)NS(=O)(=O)c2ccc(C(F)(F)F)cc2)c1=O`, the microsomal CLint at 1 µM in series [4] was < 13 µL/min/mg. The compound also registered a Ki in series [3] of 120 nM. The apical-to-basolateral permeability (Papp A→B) at 10 µM in series [5] worked out at 0.3 ×10⁻⁶ cm/s. In series [6], the half-life at 1 µM is > 100 min. This compound showed a solubility at 1 h in series [7] of 23 µM (≈ 16.9 µg/mL).
Turning to `Cc1c(Cl)nc(NC(=O)NC(C)(C)C)c(=O)n1C(C(=O)NC(CC1CCC1)C(=O)C(N)=O)c1ccccc1` (configuration not stated), in series [3], the Ki came out at 6200 nM.
As to `CC(C)(C)NC(=O)Nc1nc(Cl)c(Cc2ccccc2-c2cccnc2)n(CC(=O)Nc2ccccc2C(=O)NS(=O)(=O)c2ccc(C(F)(F)F)cc2)c1=O`, the Ki in series [3] was determined as 1100 nM.
Regarding `CC(C)(C)NC(=O)Nc1nc(Cl)c(CCC2CCCCC2)n(CC(=O)Nc2ccccc2C(=O)NS(=O)(=O)c2ccc(C(F)(F)F)cc2)c1=O`, the values for the inhibition constant Ki (at NS3 protease [1]; on NS3 protease [2]; in series [3]) were 320 nM, 170 nM and 110 nM, respectively. In series [4], the microsomal CLint at 1 µM is 52 µL/min/mg. Also, in series [5], the Papp A→B at 10 µM is 0.12 ×10⁻⁶ cm/s. Besides, the half-life at 1 µM in series [6] is 27 min. In series [7], this compound gave a solubility at 1 h of 31 µM (≈ 22.9 µg/mL).
Take `COc1ccc2c(O[C@@H]3C[C@H]4C(=O)N[C@]5(C(=O)O)C[C@H]5/C=C\CCCCC[C@H](NC(=O)OC5CCCC5)C(=O)N4C3)cc(-c3csc(NC(C)C)n3)nc2c1` [CILUPREVIR]: the figures for the inhibition constant (Ki) (at NS3 protease [1]; on NS3 protease [2]; in series [3]) were 200 nM, 120 nM and 0.089 nM, respectively.
For the compound `CC(C)(C)NC(=O)Nc1nc(Cl)c(-c2cccc(Br)c2)n(CC(=O)Nc2ccccc2C(=O)NS(=O)(=O)c2ccc(C(F)(F)F)cc2)c1=O`, affinity in series [3] was put at a Ki of 600 nM.
Take `CC(C)(C)NC(=O)Nc1nc(Cl)c(-c2ccc(-c3cccnc3)cc2)n(CC(=O)Nc2ccccc2C(=O)NS(=O)(=O)c2ccc(C(F)(F)F)cc2)c1=O`: the inhibition constant Ki on NS3 protease [1] was found to be 1520 nM; on NS3 protease [2], 740 nM; in series [3] it was 440 nM. For the same compound, the microsomal CLint at 1 µM in series [4] was 17 µL/min/mg. The apical-to-basolateral permeability (Papp A→B) at 10 µM in series [5] stood at 7 ×10⁻⁶ cm/s. In series [6], this compound came in with a half-life at 1 µM of 82 min. The amount in solution in series [7] (solubility at 1 h) came to 53 µM (≈ 41.5 µg/mL).
With `CCCCCc1c(Cl)nc(NC(=O)NC(C)(C)C)c(=O)n1CC(=O)Nc1ccccc1C(=O)NS(=O)(=O)c1ccc(C(F)(F)F)cc1`, the microsomal CLint at 1 µM in series [4] is 33 µL/min/mg. The compound also showed a Ki in series [3] of 160 nM. In addition, the apparent permeability from apical to basolateral (Papp A→B) at 10 µM in series [5] stood at 0.04 ×10⁻⁶ cm/s. Also, the half-life at 1 µM in series [6] worked out at 42 min. Also, the concentration in solution in series [7] (solubility at 1 h) was 21 µM (≈ 14.7 µg/mL).
With `CC(C)(C)NC(=O)Nc1nc(Cl)c(CCCc2ccccc2)n(CC(=O)Nc2ccccc2C(=O)NS(=O)(=O)c2ccc(C(F)(F)F)cc2)c1=O`, the affinity in series [3] corresponds to a Ki of 140 nM.
Same read-out and setting: to `CC(C)(C)NC(=O)Nc1nc(Cl)c(-c2ccccc2-c2cccnc2)n(CC(=O)Nc2ccccc2C(=O)NS(=O)(=O)c2ccc(C(F)(F)F)cc2)c1=O` belongs 2100 nM; to `CC(C)(C)NC(=O)Nc1nc(Cl)c(-c2ccc(Br)cc2)n(CC(=O)Nc2ccccc2C(=O)NS(=O)(=O)c2ccc(C(F)(F)F)cc2)c1=O`, 380 nM.
On the same count and under the same terms, to `CC(C)(C)NC(=O)Nc1nc(Cl)c(Cc2ccccc2)n(CC(=O)Nc2ccccc2C(=O)NS(=O)(=O)c2ccc(C(F)(F)F)cc2)c1=O` belongs 660 nM.
On to `Cc1c(Cl)nc(NC(=O)NC(C)(C)C)c(=O)n1C(C(=O)Nc1ccccc1C(=O)NS(=O)(=O)c1ccc(C(F)(F)F)cc1)c1ccccc1` (racemic), for which the figures for the Ki (on NS3 protease [1]; at NS3 protease [2]; in series [3]) were 1260 nM, 930 nM and 390 nM, respectively. Further, the microsomal CLint at 1 µM in series [4] was 26 µL/min/mg. Besides, in series [5], the Papp A→B at 10 µM stood at 1.1 ×10⁻⁶ cm/s. The half-life at 1 µM in series [6] was determined as 54 min. Moreover, the solubility at 1 h in series [7] came out at 38 µM (≈ 27.3 µg/mL).
`CC(C)(C)NC(=O)Nc1nc(Cl)c(Cc2cccc(Br)c2)n(CC(=O)Nc2ccccc2C(=O)NS(=O)(=O)c2ccc(C(F)(F)F)cc2)c1=O` showed a Ki in series [3] of 290 nM.
As to `CC(C)(C)NC(=O)Nc1nc(Cl)cn(CC(=O)Nc2ccccc2C(=O)NS(=O)(=O)c2ccc(C(F)(F)F)cc2)c1=O`, in series [3], the Ki was found to be 1900 nM.
The same measure, in the same setting: as for `CC(C)(C)NC(=O)Nc1nc(Cl)c(Cc2ccc3ccccc3c2)n(CC(=O)Nc2ccccc2C(=O)NS(=O)(=O)c2ccc(C(F)(F)F)cc2)c1=O`, the figure is 330 nM.
On to `CC(C)(C)NC(=O)Nc1nc(Cl)c(COCc2ccccc2)n(CC(=O)Nc2ccccc2C(=O)NS(=O)(=O)c2ccc(C(F)(F)F)cc2)c1=O`, for which the microsomal CLint at 1 µM in series [4] turned out to be 17 µL/min/mg. This compound yielded a Ki in series [3] of 560 nM. The apical-to-basolateral permeability (Papp A→B) at 10 µM in series [5] came out at 4 ×10⁻⁶ cm/s. This compound showed a half-life at 1 µM in series [6] of 81 min. In series [7], this compound came in with a solubility at 1 h of 22 µM (≈ 16.5 µg/mL).
In the case of `CC(C)(C)NC(=O)Nc1nc(Cl)c(Cc2cccc(-c3cccnc3)c2)n(CC(=O)Nc2ccccc2C(=O)NS(=O)(=O)c2ccc(C(F)(F)F)cc2)c1=O`, in series [3], the inhibition constant Ki came to 810 nM.
On the same count and under the same terms, to `CC(C)(C)NC(=O)Nc1nc(Cl)c(Cc2ccccc2Br)n(CC(=O)Nc2ccccc2C(=O)NS(=O)(=O)c2ccc(C(F)(F)F)cc2)c1=O` belongs 250 nM; to `CC(C)(C)NC(=O)Nc1nc(Cl)c(-c2ccccc2Br)n(CC(=O)Nc2ccccc2C(=O)NS(=O)(=O)c2ccc(C(F)(F)F)cc2)c1=O`, 400 nM.
